Experimental data taken from PubChem BioAssay AID720717 (ICCB-Longwood Screening Facility, Harvard Medical School, 2013).
Hit rate of the full screen: of about 51,000 compounds, about 150 (0.29%) were called active. The list comes from a sample in which actives are over-represented; it also holds similar structures and randomly drawn compounds. Values without a mark were called inactive.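 The calls were made as follows: active = both repeat wells score below -2 in polarization z-score versus plate sample wells, excluding overly bright wells; inactive = the rest.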

Test system: LANA (ORF73) N-terminal peptide binding to nucleosomes, Human herpesvirus 8
Assay: LANA N-terminal peptide–nucleosome interaction blockers – biochemical, fluorescence polarization, FITC-LANA1-23, chicken nucleosomes, primary screen (AID 720717)
Conditions: FITC-LANA1-23 / chicken nucleosome fluorescence polarization; active compounds read low
Method in brief: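 System – purified chicken nucleosomes with FITC-labelled LANA N-terminal peptide (1-23) · Amount – 240 nM purified chicken nucleosomes (480 nM peptide binding sites), final · Also added – 50 nM FITC-LANA1-23 probe · Medium – TEN-BT buffer, pH 7.5 · Incubation – compound with peptide–nucleosome mix 10–45 min at room temperature · Detection – fluorescence polarization, ex 480 nm, em 535 nm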

Row | Compound | z-score
1 | CN1C(=O)/C(=C/C=C2\SCCN2C)OC1=S | -2.92 (active)
2 | N#CC1=C(SCC(N)=O)NC2=C(C(=O)CCC2)C1c1ccco1 (configuration not stated) | 0.283
3 | COc1ccc(CNC(=O)C(NS(=O)(=O)c2cccc3nsnc23)C(C)C)cc1 (configuration not stated) | -1.48
4 | O=C(Nc1ccc(Cl)cc1)c1ncoc1-c1cccs1 | 0.41
5 | Cc1ccsc1/C=N/c1sc2c(c1C#N)CCCC2 | -0.764
6 | CCc1ccc(C(c2c(C)[nH][nH]c2=O)C(C#N)C#N)cc1 (configuration not stated) | 0.261
7 | CCNC(=O)CC1C(=O)N(c2ccc(OC)cc2)C(=O)N1CCOC (configuration not stated) | -0.571
8 | Cc1cccc(C)c1N1CCN(S(=O)(=O)N2CCCCC2)CC1 | -1.66
9 | O=C(CSc1nnc(Cc2cc(=O)[nH]c(=O)[nH]2)n1-c1ccccc1)NCc1ccco1 | 0.726
10 | CN(C)C(CNC(=O)c1cc2ccccc2oc1=O)c1ccco1 (configuration not stated) | -0.421
11 | O=C(NCc1ccccn1)c1ccc2c(c1)CCN2S(=O)(=O)c1ccc(Cl)cc1 | -0.107
12 | Clc1cccc(Nc2nc3ccccc3c3nncn23)c1 | -0.519
13 | O=C(NC1CCCC1)c1[nH]nc2c1CCc1ccccc1-2 | 0.227
14 | CCOC(=O)c1ccc2c(c1)sc1nc(-c3cccc(OC)c3)cn12 | -1.21
15 | CCc1c(C)nc2c(OC)cccc2c1Cl | -0.847
16 | CC1=CC(C)C2(COC(CN3CCCCC3)OC2)C(C)C1 (configuration not stated) | -0.0595
17 | Cc1nnc(NC2CC2)c2c1nnn2Cc1ccc(F)cc1 | 0.653
18 | Nc1nc(SC23CC4CC(CC(C4)C2)C3)ns1 | -1.08
19 | CC(C)(C)C(=O)N(Cc1ccccc1)c1ccccn1 | 0.774
20 | O=C(C1CCN(Cc2cnn(-c3ccccc3)c2-n2cccc2)CC1)N1CCC2(CC1)OCCO2 | 0.0245
21 | N/C(=N\O)c1cnn2c(C(F)(F)F)cc(C(F)(F)F)nc12 | -0.264
22 | Cc1ccc(-c2nc3scc(CCNC(=O)Cc4ccccc4)n3n2)cc1 | -0.82
23 | O=C(OCc1ccccc1Cl)c1cc(=O)[nH]c2ccccc12 | -1.04
24 | Cc1cc2c(cc1S(=O)(=O)CCC(=O)N1CCCC1)OCC(=O)N2 | -1.11
25 | COC(=O)c1nnn(-c2nonc2N)c1CN1C(=O)c2ccccc2C1=O | -0.366
26 | NCc1cc(C2CC2)n[nH]1 | -0.734

Row | Compound | z-score
27 | CCCCSC1=NC(=O)CC(=O)N1 | -1.46
28 | O=C1CC(NC2CCN(S(=O)(=O)c3ccc(Cl)cc3)CC2)C(=O)N1 (configuration not stated) | 2.47
29 | CC(=O)N1CCC(N(c2ccc3c(c2)OCO3)S(=O)(=O)c2ccccc2)CC1 | 0.764
30 | Cc1[nH]n(-c2ccccc2)c(=O)c1C(=O)C(F)(F)F | -0.607
31 | Nc1c2c3c(sc2nc(=O)n1Cc1ccco1)CCC3 | 0.229
32 | CCOC(=O)c1nn(-c2ccccc2)c(C(=O)OCC)c1N(C(=O)CC)C(=O)CC | -0.275
33 | O=C1CCCC2=C1C(c1ccccn1)Nc1ccc3ncccc3c12 (configuration not stated) | -0.381
34 | COc1ccc(CNC(=O)NC2CCN(S(=O)(=O)c3ccc(OC)cc3)CC2)cc1 | 0.0685
35 | Cc1nc(CC(=O)Nc2cccc(Cl)c2)cs1 | -0.419
36 | O=C(Nc1ccc2nc(CN3CCCCC3)[nH]c2c1)c1cccs1 | -0.0365
37 | O=C1Nc2ccccc2N(c2ccccc2)N1 | -3.48 (active)
38 | Cn1ncc(Br)c1-c1cccc(NC(=O)COCC(=O)O)c1 | -1.14
39 | CCCn1c(SCC(=O)N2CCCc3ccccc32)nnc1C(C)C | -2.58
40 | Cc1ccc(C2=Nc3ccccc3N(CC(=O)Nc3ccc4c(c3)OCO4)C(=O)C2)cc1 | -1.02
41 | O=C1CCCc2nc3nc(-c4ccncc4)nn3cc21 | -0.949
42 | O=S1(=O)CCC(S(=O)(=O)NC2CCCC2)C1 (configuration not stated) | -1.02
43 | O=C(c1cnc2sc(N3CCCCC3)nn2c1=O)N1CCCC1 | -0.108
44 | O=C(O)CN1CC(=O)Nc2ccccc21 | 0.771
45 | Cn1c(=O)c2c(nc(N3CCNCC3)n2C)n(C)c1=O | 0.302
46 | O=C(CN1Cc2ccccc2C1=O)N1CC=C(c2ccccc2)CC1 | -0.481
47 | COc1ccc(N(C)S(=O)(=O)c2ccc3c(c2)CC(C)N3C(=O)C2CC2)c(OC)c1 (configuration not stated) | -0.361
48 | CN(Cc1ccccc1)C1(O)C(=O)Nc2c(C(F)(F)F)cccc21 (configuration not stated) | 0.254
49 | CCCN(CCC)C(=O)Cn1ncn2c(cc3ccccc32)c1=O | 0.518
50 | CCN1C(=O)C2C(c3cccs3)NC(C)(C(=O)OC)C2C1=O (configuration not stated) | -0.124
51 | Cc1ccc(Cn2cc(C(=O)Nc3cccnc3)ccc2=O)cc1 | -0.673
52 | Cc1cccc2cnn(CC(=O)N3CCc4ccccc4C3)c12 | 0.198

Row | Compound | z-score
53 | COc1ccc(C(=O)N(C)C2CCCCC2)cc1 | -0.539
54 | O=C1NN=C(c2ccccc2)C1CCO (configuration not stated) | -0.74
55 | C=CCNc1nc(N)sc1C#N | 0.79
56 | Cc1cc(N2CC(C)CC(C)C2)nc2ccc(NC(=O)CCC(=O)NCc3ccco3)cc12 (configuration not stated) | -1.27
57 | COC(=O)c1ccc(NS(=O)(=O)c2cc(C(=O)OC)n(C)c2)cc1 | -0.537
58 | CC(Sc1nnc(COc2ccccc2)n1-c1ccccc1)C(=O)O (configuration not stated) | 0.582
59 | Cc1ccc2cc(CN(CCN3CCCC3)C(=O)NC3CCCCC3)c(=O)[nH]c2c1C | 0.448
60 | CN(C(=O)CSc1nc(N)cc(=O)[nH]1)c1ccccc1 | -0.19
61 | COc1ccc(C(c2nnnn2C(C)(C)C)N2CCN(c3ccccc3)CC2)cc1 (configuration not stated) | -0.537
62 | COc1cccc(NC(=O)c2cc(-c3cccc(OC)c3)n[nH]2)c1 | -1.44
63 | Cc1cc(NCc2cccnc2)no1 | -0.669
64 | CCOC(=O)c1c(NC(=S)N2CCN(C(=O)c3ccco3)CC2)sc2c1CCCCCC2 | 0.494
65 | O=C(O)c1cccc2c1C(=O)N(C1CCCC1)C2 | 0.735
66 | Cc1ccc(C(C(=O)NCc2ccccc2)N(C(=O)C2COc3ccccc3O2)c2cccc(O)c2)o1 (configuration not stated) | -0.115
67 | CCOC(=O)C1=NNC2C(=O)N(c3cc(Cl)ccc3OC)C(=O)C12 (configuration not stated) | -0.513
68 | COc1cc(Br)cc(/C=N/O)c1O | -0.372
69 | COc1cccc(N2C(=O)C=CC2=O)c1 | 0.499
70 | CCNC(=S)N1CCN(CCN=CC2=C(O)CC(C)(C)CC2=O)CC1 | 0.296
71 | NNC(=O)Cc1csc(CC(N)=O)n1 | -1.71
72 | Cc1ccccc1NC(=O)N1CC(C)CC(C)C1 (configuration not stated) | -0.339
73 | O=C(Cn1c(=O)oc2ccccc21)NC1CCN(Cc2ccccc2)CC1 | -0.221
74 | Cc1cc(OCCN2CCOCC2)nc(N2CCOCC2)n1 | 0.348
75 | CCOC(=O)NCc1cc(C(=O)O)ccc1O | 0.19
76 | COCCNC(=O)c1cccc(OC(C)C)c1 | 0.494
77 | O=C(Cc1ccccc1)n1nc(-c2ccco2)nc1NCc1ccccc1 | 0.165
78 | O=C1c2ccccc2OCC12COC(c1ccccc1)OC2 (configuration not stated) | -1.2

Row | Compound | z-score
79 | CCc1cccc2c(C=C(C#N)C#N)cn(CC(=O)NC3CCCC3)c12 | 0.0985
80 | CCN1C(=Nc2ccc(O)cc2)SC/C1=C\C(=O)OC | 2.25
81 | S=c1[nH]nc(NCCc2ccccc2)s1 | 0.44
82 | O=C(CC1Nc2ccccc2NC1=O)Nc1ccccc1NC(=O)CC1Nc2ccccc2NC1=O (configuration not stated) | -0.867
83 | O=C(NCc1ccncc1)C1CCN(C(=O)c2cccc(Cl)c2)CC1 | 0.832
84 | CCCCc1ccc(NC(=O)CC)c(C)c1 | 1.52
85 | COc1ccc(NC(=O)c2cn(-c3ccccc3)nc2SC)cc1 | -0.623
86 | CC(=O)Oc1cc(-c2ccccc2)nn1C | 0.038
87 | COc1cccc(NC(=O)c2nn(C)c3c2COc2ccccc2-3)c1 | -1.79
88 | Cc1ccc(C(=O)NC(C(=O)O)c2ccccc2)cc1 (configuration not stated) | 0.558
89 | Cc1cc(N2CCOCC2)nc2ccc(NC(=O)CCC(=O)NC3CCCCC3)cc12 | 0.0965
90 | Cc1cc(-c2ccc(S(=O)(=O)NC3CCCc4ccccc43)s2)n[nH]1 (configuration not stated) | 0.15
91 | CCCc1cc(=O)[nH]c2c1c(C)nn2-c1cccc(F)c1 | 1.12
92 | Cc1cc(C)nc(-n2nc(C)c3c2N(C)C(=O)CC3c2ccccc2Cl)n1 (configuration not stated) | 0.097
93 | Cc1cccc(-c2cc(C(=O)N3CCN(C(=O)c4ccco4)CC3)c3ccc(Cl)c(C)c3n2)c1 | 0.0795
94 | O=C1CCC(=O)N1C(c1ccccc1)c1ccccc1 | -0.605
95 | COc1cc(-c2nc3ccccn3c2NC2CCCC2)ccc1O | -0.532
96 | COc1ccc(C2=NS(=O)(=O)N(C)C(C(=O)NCC(C)C)=C2)cc1OC | -0.724
97 | CN(C)c1ccc(C(=S)N2CCN(c3cccc(Cl)c3)CC2)cc1 | 0.446
98 | O=C1C=CC(=O)N1Nc1ccccc1 | 0.669
99 | COc1cccc(NS(=O)(=O)c2ccc3[nH]cc(C(=O)N4CCCCC4C)c(=O)c3c2)c1 (configuration not stated) | 0.613
100 | CN1C(=O)CC(N2CCN(C/C=C/c3ccccc3)CC2)C1=O (configuration not stated) | 0.0475
101 | Cc1ccc(S(=O)(=O)Nc2cccc(C(=O)N3CCCCC3)c2)cc1 | 1.2
102 | CCn1c(N2CCN(C(=O)Nc3ccc(Cl)c(C(F)(F)F)c3)CC2)nc2ccccc21 | -1.36
